Data taken from PubChem BioAssay AID623991 (Broad Institute, 2012).
Activity calls are given as the source filed them.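 Rule for the calls: active = inhibitors lowering the signal whose fitted half-maximal concentration is at most twice the top valid tested dose; inconclusive = flat curve with partial inhibition, or a poor curve fit; inactive = effect opposite to expected, flat near zero, or too weak.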

Target: PvdQ acyl-homoserine lactone acylase (Pseudomonas aeruginosa LESB58)
Assay: inhibition of P. aeruginosa PvdQ enzyme – biochemical, 4-MU laurate fluorescence, dry powder, set 3, dose response (AID 623991)
Settings: Purified PvdQ, 4-MU laurate hydrolysis; for activity change, negative = inhibition: at 19.5 µM (top of the series)
In short: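 Assay system: Pseudomonas aeruginosa PvdQ acylase enzyme; Input: PvdQ enzyme at 0.02 µM final; Incubation: 30 min enzyme-compound pre-incubation, then 60 min substrate reaction, room temperature; Buffer or medium: Tris pH 8.0, NaCl, TCEP, Triton X-100 buffer; Detection: fluorescence, excitation 303–367 nm, emission 440–460 nm, reads at 0 and 60 min.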

`N#CC(c1ccc(Cl)cc1)N1CCCC1` (stereo not given) was tested, and the AC50 was 1830 nM.
With `N#CC(c1cccc(C(F)(F)F)n1)c1ccc(Cl)cc1F` (stereo not given) the AC50 was < 3 nM.
In the case of `N#CC(c1cccc(Cl)n1)c1ccc(Cl)cc1F` (stereo not given), the AC50 is reported as 15.6 nM.
`N#CC(c1ccc(Cl)cc1)c1ncccc1Cl` (stereo not given) gave an AC50 of 3.09 nM.
`N#CC(c1ccc(F)cc1)c1cccc(C(F)(F)F)n1` (stereo not given) was tested, and the AC50 was 4.71 nM.
With `N#CC(c1ccc(Cl)cc1)c1ccccn1` (stereo not given) the AC50 was 296 nM.
`CCCCC(c1ccc(Cl)cc1)c1nn[nH]n1` (stereo not given) gave an AC50 of 3190 nM.
With `CN(C)CCCC(C#N)c1ccc(F)cc1` (stereo not given) the AC50 was 589 nM.
In the case of `COCCOCCC(C#N)c1ccc(Cl)cc1` (stereo not given), the AC50 is reported as 7770 nM.
`N#CC1c2ccc(Cl)cc2CCc2cccnc21` (stereo not given) was tested, and the AC50 was 11200 nM.
For `N#CC(c1ccc(Cl)cc1)c1cccc(C(F)(F)F)n1` (stereo not given), the AC50 was 25.4 nM.
For `N#Cc1cccc(C(C#N)c2ccc(F)cc2)n1` (stereo not given), the AC50 was 200 nM.
Compound `N#CC(c1ccc(C(F)(F)F)c(Cl)n1)c1ccccc1OC(F)(F)F` (stereo not given) has an AC50 of 12200 nM.
`CN(C)CCCC(C#N)c1ccc(Cl)cc1` (stereo not given) was tested, and the AC50 was 17900 nM.
`CCCCC(C#N)c1ccc(Cl)cn1` (stereo not given) showed an AC50 of 3470 nM.
In the case of `COCCC(C#N)c1ccc(Cl)cc1` (stereo not given), the AC50 is reported as 6270 nM.
With `COCCNC(C#N)c1ccc(Cl)cc1` (stereo not given) the “activity change, negative = inhibition” value was “inactive”.
`COCCOCCC(C#N)c1ccc(F)cc1` (stereo not given) showed an AC50 of 165 nM.
`CCCCC(C#N)c1ccc(Cl)cc1` (stereo not given) showed an AC50 of 1070 nM.
With `COCCC(C#N)c1ccc(F)cc1` (stereo not given) the AC50 was 1270 nM.
For `CCCCC(C#N)c1ccc(F)cc1` (stereo not given), the AC50 was 607 nM.
For `N#CC(c1ccc(Cl)cc1)c1cccc(Cl)n1` (stereo not given), the AC50 was 36.8 nM.
For `CCCCC(C#N)c1ccc(F)cn1` (stereo not given), the “activity change, negative = inhibition” value was “inactive”.
`CCCCC(C#N)c1ccccn1` (stereo not given) was tested, and the “activity change, negative = inhibition” value was “inactive”.
`N#CC(c1ccc(F)cc1)c1cccc(Cl)n1` (stereo not given) showed an AC50 of 119 nM.
